# Compounds with a hit are over-represented: about 3.1% of the library has one in this group of screens.
# OX1R antag-1 – OX1R (HCRTR1) antagonists, primary screen, fluorescence, CHO/OX1R cells, Fluo-8 calcium, orexin A. Orexin/Hypocretin receptor type 1 (Homo sapiens), O43613. Fluo-8 calcium fluorescence. inhibition, % at 5 µM. 330,000 tested, 0.43% active;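 active means inhibition above its plate's threshold, mean inhibition of all tested compounds on the plate plus 3 SD, cut at about 37% in these data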;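 further: 0% = orexin A challenge wells and 100% = SB-334867-A antagonist wells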
# GalR3 antagonist – GalR3 antagonists in HEK293 cells, primary screen, cell-based, fluorescence readout; Galanin receptor type 3 (Homo sapiens), O60755; HEK293 GalR3-CNG cAMP membrane potential fluorescence; galR3 body fused to GalR1 C-terminus; inhibition, % at 3 µM; 360,000 tested, 0.44% active; AID 651719, 2012;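 active means inhibition above the screen-wide average plus 3 SD, cut at about 13% in these data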;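 further: forskolin and galanin both at EC90 stimulate the cells; cAMP rise reported by CNG channel membrane potential dye signal; 0% = forskolin plus galanin with DMSO and 100% = forskolin alone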
# GPR7 antag – GPR7 receptor antagonists, primary screen, cell-based, fluorescence, single concentration; 290,000 tested, 1.1% active; GPR7-expressing cells, fluorescence antagonist assay; Neuropeptides B/W receptor type 1 (Homo sapiens), P48145; inhibition, % at 4.4 µM; in the data active means inhibition above about 16%, passing the limit was not always enough;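 further: cells stimulated with the agonist NPW; 0% = agonist with vehicle and 100% = vehicle without agonist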
# Target sequence (P48145 whole entry, looked up): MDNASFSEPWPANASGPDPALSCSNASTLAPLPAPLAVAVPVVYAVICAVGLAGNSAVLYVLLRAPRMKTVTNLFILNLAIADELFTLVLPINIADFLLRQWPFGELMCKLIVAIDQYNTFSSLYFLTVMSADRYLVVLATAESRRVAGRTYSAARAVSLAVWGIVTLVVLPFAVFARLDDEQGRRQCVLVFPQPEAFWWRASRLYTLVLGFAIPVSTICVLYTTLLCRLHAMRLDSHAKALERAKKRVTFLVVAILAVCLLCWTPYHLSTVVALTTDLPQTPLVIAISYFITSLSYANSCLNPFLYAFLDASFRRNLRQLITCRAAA
# CHO parental Ca – ATP-evoked calcium signal inhibitors, parental CHO, primary screen, counter-screen for OX1R antagonist project, cell-based, fluorescence, Fluo-8 calcium dye; 330,000 tested, 0.63% active; inhibition, % at 5.6 µM; parental CHO-K1, ATP-induced calcium, Fluo-8 fluorescence;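 active means inhibition above that plate's mean sample inhibition plus 3 SD, cut at about 26% in these data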;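 further: 0% = ATP-challenged DMSO wells and 100% = DMSO wells without ATP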
#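 Test system: parental CHO cells; detection: calcium-sensitive Fluo-8 fluorescence; evaluation: percent inhibition of calcium signal; also added: ATP as calcium-mobilizing challenge; repeats: one well per compound; control set: ATP-challenged DMSO wells low, unchallenged DMSO wells high; compound: single nominal dose of 5.6 µM per compound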
# OX1R antag-2 – antagonists of human orexin 1 receptor (OX1R); 330,000 tested, 1.8% active; OX1R-expressing cells, FRET antagonist read-out; inhibition, % at 6.6 µM; Orexin/Hypocretin receptor type 1 (Homo sapiens), O43613; in the data active means inhibition mostly above about 38%, no sharp cut-off; inactive means mostly below about 40%;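 further: 0% = agonist challenge alone and 100% = reference antagonist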
# * marks the source's active call; other numbers are inactive results; · = no result given.
SMILES,OX1R antag-1,GalR3 antagonist,GPR7 antag,CHO parental Ca,OX1R antag-2
COc1ccc(CC(=O)N2CCc3ccccc32)cc1,-12,-1,4,-10,26
C/C(CC(=O)Nc1ccc([N+](=O)[O-])cc1)=N\NC(=O)c1ccccc1[N+](=O)[O-],32,1,8,32*,2
CC(=O)Nc1ccccc1Nc1cc(C#N)c(C#N)cc1[N+](=O)[O-],-17,-6,1,1,58*
CCC(=O)OCCNc1cc(Sc2nc3ccccc3s2)c2nonc2c1[N+](=O)[O-],60*,-3,2,61*,52*
CCN1/C(=C/C=C/c2oc3ccc(-c4ccccc4)cc3[n+]2CC)Oc2ccc(-c3ccccc3)cc21,105*,1,98*,101*,34
CN(Cc1cccnc1)C(=O)c1cc(COc2ccc3c(c2)CCCC3)on1,25,-2,2,40*,28
Nn1cnnc1N/N=C/c1ccc(Cl)c([N+](=O)[O-])c1,-9,-2,-15,-26,61*
Nc1nn(-c2ccccc2)c(N)c1N=Nc1ccc2c(c1)OCO2,-7,-6,24*,-10,12
CCCC[n+]1c2ccccc2cc2ccccc21,-12,-8,34,-15,48*
Nc1ncnc2c1ncn2[C@@H]1O[C@H](C(=O)N[C@@H](CCc2ccccc2)C(=O)N2CCN(CC(=O)N3CCCC3)CC2)[C@@H](O)[C@H]1O,·,-8,·,·,·
NC(=O)C1CCN(C(=O)c2cc(-c3ccc(Cl)cc3)nc3ccccc23)CC1,-23,-4,·,-15,9
COc1cccc(OCC(O)CO)c1 (stereo not given),-6,1,-8,-4,8
CC(=O)CC(=O)NC(=NC1CCCCC1)Nc1nc(C)cc(C)n1,-7,-5,21*,2,16
CC(=O)[C@]1(O)Cc2c(O)c3c(c(O)c2[C@@H](O[C@H]2C[C@H](N)[C@H](O)[C@H](C)O2)C1)C(=O)c1ccccc1C3=O,42*,·,·,37*,53
O=C(Nc1cccc(CCc2ccccn2)c1)c1cc(F)c(F)cc1Cl,-40,3,-8,-26,18
OCC[C@@H]1C[C@H](O)[C@@H](O)[C@]2(CCc3ccccc3CO2)O1,-23,-2,4,-17,16
Cc1cc(F)ccc1-c1cc(C(=O)NCc2cccs2)[nH]n1,·,-7,·,·,·
CCc1nn(C(C)C(=O)NCc2cccc(Cl)c2)c(=O)c2cc3occc3n12 (stereo not given),-28,-3,-11,-31,18
CC1=Nc2ccccc2/C1=C/c1nc(-c2ccc(C)s2)oc1O,68*,-7,14,43*,16
CCc1cc2c(=O)[nH]c(Cc3ccccc3)nc2s1,-9,-2,-17,43*,24
O=C(Nc1ccccc1)c1cc([N+](=O)[O-])ccc1Cl,-8,-1,·,-21,16
N/C(=N\OC(=O)Oc1ccccc1)c1ccc([N+](=O)[O-])cc1,-7,-4,0,4,67*
Cc1ccc2nc(CSc3nc(C)cc(C)c3C#N)[nH]c2c1,-28,-3,1,-10,41*
CCn1c(CN2CCN(c3cccc(C)c3C)CC2)n[nH]c1=S,-9,-5,5,0,8
Fc1ccc(NC(=S)Nc2ccccc2N2CCOCC2)cc1Cl,-16,-4,0,-14,-2
SMILES,OX1R antag-1,GalR3 antagonist,GPR7 antag,CHO parental Ca,OX1R antag-2
O=C(CSc1ccccc1F)NCCCN1CCCC1=O,-13,-4,·,4,1
CCNC(=O)COC(=O)/C=C/c1ccccc1[N+](=O)[O-],-20,1,-4,-3,52
COC(=O)c1sc(NC(=O)COc2ccc(OC)cc2)nc1C,-16,-5,7,-16,18
Cc1c(NC(=O)CN2C(=O)c3cccc4cccc2c34)c(=O)n(-c2ccccc2)n1C,-13,-2,-1,-7,76*
O=C(NCCc1ccccc1)C(NS(=O)(=O)c1cccc2nsnc12)c1ccccc1 (stereo not given),-15,-12,-6,-18,74*
C=CCN1C(=O)c2ccc(C(=O)OCC(=O)N(CC)C3CCS(=O)(=O)C3)cc2C1=O (stereo not given),-5,-7,·,-8,42*
N#Cc1c(N)nc(SCC(=O)NC2CCCCC2)c(C#N)c1-c1ccc(Cl)cc1,-12,0,-6,-14,3
O=C(NCCc1ccccc1)C1CCC(=O)N(CCCN2CCCC2=O)C1 (stereo not given),-13,-10,-5,-8,2
